Sampled rows, rich in hits. Any-hit rate of the full collection: about 1.3%.
EphB4 ephrin blk: blocks human EphB4 binding to ephrin-B2. P54760. EphB4 LBD / TNYL-RAW-Alexa532 peptide, fluorescence polarization. inhibition, % at 7 µM. 97,000 compounds, 0.15% hits;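 active means inhibition above the screen-wide mean inhibition plus 3 SD, cut at about 15% in these data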;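 further: 0% = DMSO wells and 100% = excess unlabeled TNYL-RAW peptide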
Mac1 fbg inh: blocks human CD11b/CD18 adhesion to fibrinogen | inhibition, % at 10 µM | K562 CD11b/CD18 adhesion to fibrinogen, ATPlite luminescence; Mn2+ added to activate the integrin | 93,000 compounds, 0.54% hits | P05107+P11215;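 active means primary inhibition of 50% or more at 10 µM, then 40% or more on retest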
Smad3 inh: inhibitors of human Smad3 transcription factor binding; 88,000 compounds, 0.29% hits; inhibition, % at 25 µM; TR-FRET Smad3/Dy647-FoxH1 peptide binding, europium anti-His; AID 630; P84022;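 active means compounds that reduce the energy-transfer binding signal between the protein and its labelled peptide by more than half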;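 further: 0% = Smad3 plus labelled peptide maximal FRET and 100% = peptide-only background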
HIV Rev-RRE inh: HIV Rev-RRE protein-RNA interaction inhibition. P05866. inhibition, % at 8 µM. AID 704. Rev peptide-RRE RNA binding, FRET. 97,000 compounds, 0.79% hits;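 active means inhibition above the screen-wide mean plus 3 SD, cut at about 35% in these data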;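 further: 0% = median DMSO wells and 100% = median Neomycin B control wells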
Target sequence (P05866 whole entry, looked up): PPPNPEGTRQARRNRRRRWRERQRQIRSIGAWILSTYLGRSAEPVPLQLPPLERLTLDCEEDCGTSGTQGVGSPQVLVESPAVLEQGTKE
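assay system = Cy5-tagged RRE RNA duplex with fluorescein-tagged Rev peptide | incubation = 5 + 15 min at 25 °C | also added = labelled Rev peptide | measure = % inhibition of FRET ratio versus controls | benchmarks = DMSO wells as 0% and neomycin B wells as 100% inhibition | measured by = FRET fluorescence readout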
CD11b adhes enh: enhancers of human CD11b/CD18 binding to fibrinogen | P05107+P11215 | K562 CD11b/CD18 adhesion to fibrinogen, ATPlite luminescence | activation, % at 10 µM | 93,000 compounds, 0.07% hits;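 active means 10 µM primary screen giving 50% or more activity, confirmed by 40% or more on retest at that dose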
Phagocyt inh: macrophage phagocytosis inhibition. J774A.1 macrophage IgG-bead phagocytosis, imaging. inhibition, % at 5 µM. 110,000 compounds, 0.07% hits;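 active means inhibition above the mean of the plate negative controls plus 5 SD, cut at about 13% in these data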;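 further: phagocytic index as fraction of beads internalized from green versus red external bead signal; plate controls were DMSO negative control for no effect and cytochalasin-D positive control for full effect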
An asterisk follows results filed as active; nt = no result given; [ ] = remark or other dose.

SMILES	EphB4 ephrin blk	Mac1 fbg inh	Smad3 inh	HIV Rev-RRE inh	CD11b adhes enh	Phagocyt inh
N=C(N)SCc1nc(-c2ccc(Cl)cc2)no1	nt	nt	15	nt	nt	nt
O=C(COc1ccc(Br)cc1Br)NC(=S)N1CCCc2ccccc21	3	60*	nt	-1	-6	0
CC(=O)c1ccc(NC(=O)Nc2cccc(Cl)c2)cc1	-12	97*	-2	8	-7	nt
O=C(COc1ccccc1)Nc1nc(-c2ccc(S(=O)(=O)N3CCOCC3)cc2)cs1	6	0	12	0	26	1
O=C(O)[C@H](Cc1cc(I)c(O)c(I)c1)C1CCCCC1	nt	nt	11	nt	nt	nt
Cc1cccc(-c2noc(CN(C(=O)C(c3ccccc3)c3ccccc3)C(C)C)n2)c1	-7	20	7	1	-3	0
COC(=O)C1=C(CSc2nc3c(cc2C#N)CN(C)CC3)OC(N)=C(C#N)C1c1ccccc1F (centres undefined)	-4	nt	-1	54*	nt	nt
CO[C@@H]1/C=C\O[C@]2(C)Oc3c(C)c(O)c4c(O)c(cc(O)c4c3C2=O)NC(=O)C(C)=C/C=C\[C@H](C)[C@@H](O)[C@H](C)[C@H](O)[C@H](C)[C@H](OC(C)=O)[C@@H]1C	nt	nt	-1	nt	nt	nt
O=C(CN(Cc1cccs1)C(=O)CSc1nnc(COc2ccccc2)o1)NC1CCCC1	20*	-2	7	9	1	-1
O=C(CN1CCN(Cc2ccc(Cl)cc2)C1=O)NCCCN1CCN(c2ccc(F)cc2)CC1	1	57*	6	7	-4	0
CC(C)(C)C(=O)c1sc2nc(-c3cccs3)cc(C(F)(F)F)c2c1N	-1	24	nt	79*[fluorescence artefact?]	1	1
CCOC(=O)C1=C(CSc2nc3c(cc2C#N)CN(C)CC3)OC(N)=C(C#N)C1c1ccccc1 (centres undefined)	2	-12	3	57*	0	-1
O=c1c(/C=C(\O)c2ccc(F)cc2)nc2ccccc2n1-c1ccccc1	-8	-1	14	127*[fluorescence artefact?]	-1	-2
O=C(CSc1nc2ccc([N+](=O)[O-])cc2[nH]1)NC1CCCCCC1	nt	102*	nt	nt	-9	-4
COc1cccc(-c2cn3nc(C)c(C)nc3n2)c1	0	6	0	40*	14	3
Cc1ccc(-c2cc(C(=O)N3CCCc4ccccc43)c3ccccc3n2)cc1	4	6	nt	4	-2	nt
CCOC(=O)c1c(NC(=O)C(F)(OC)C(F)(F)F)sc2c1CCN(C)C2 (centres undefined)	0	nt	-4	56*	nt	nt
Cn1c(=O)c2c(nc(SCC(=O)N3CCc4ccccc43)n2Cc2ccc(F)cc2)n(C)c1=O	4	nt	11	11	nt	nt
N#CC1(C#N)C2=C(CCCC2)NC(c2ccccc2)C1(C#N)C#N (centres undefined)	0	-19	-1	47*	47	-1
Nc1c(C(=O)Nc2nccs2)sc2nc(-c3cccs3)cc(C(F)(F)F)c12	2	-9	nt	104*[fluorescence artefact?]	59	1
Cc1ccc2nc(N/N=C/c3cccc(C)n3)cc(C)c2c1	nt	nt	11	nt	nt	nt
N#Cc1c(Cl)nc(SCc2ccccc2)nc1-c1ccccc1	-2	74*	nt	8	-10	7
Cc1nnc(NC(=O)c2sc3nc(-c4cccs4)cc(C(F)(F)F)c3c2N)s1	0	nt	nt	99*[fluorescence artefact?]	nt	nt
CC1(C)N=C(N)N=C(N)N1c1cccc(CSc2ccccc2)c1	nt	nt	-11	nt	nt	nt
CCOC(=O)c1sc(/N=C/c2c(C)[nH]n(-c3ccccc3)c2=O)c(C#N)c1C	3	28	nt	70*	-1	-1
SMILES	EphB4 ephrin blk	Mac1 fbg inh	Smad3 inh	HIV Rev-RRE inh	CD11b adhes enh	Phagocyt inh
O=C(CSc1nnnn1C1CCCC1)NCc1ccccc1	2	nt	-4	3	nt	nt
CCOc1ccc(C2C=C(c3ccccc3)Nc3ncnn32)cc1 (centres undefined)	-1	-11	4	40*	-2	-5
Fc1ccc(C2=CC(c3ccco3)n3ncnc3N2)cc1 (centres undefined)	nt	nt	nt	nt	nt	-2
CCOc1ccccc1Nc1ccc(N)cc1S(=O)(=O)O	nt	nt	13	nt	nt	nt
Cc1ccc2cc(/C=C3\N=C(c4ccccc4)OC3=O)c(N3CCOCC3)nc2c1	-1	-4	nt	39*	9	1
CCOC(=O)c1ccc(NCn2c(=O)oc3ccccc32)cc1	-9	-3	12	55*	1	-1
Nc1ncnc2c1ncn2[C@H]1O[C@@H](C(=O)OCCO)[C@H](O)[C@H]1O	nt	nt	17	nt	nt	nt
CCOC(=O)C1=C(O)/C(=C/c2cn(CC(=O)NCC3CCCO3)c3ccccc23)SC1=Nc1ccc(C)cc1 (centres undefined)	0	nt	-13	41*	nt	nt
O=C1C=CC(=Nc2cccc3c(N=C4C=CC(=O)O4)cccc23)O1	nt	nt	1	nt	nt	nt
CC(=O)Nc1ccc(N/C=C/C(=O)c2ccco2)cc1	-2	8	-6	12	-5	6
